# Measured values taken from ChEMBL document CHEMBL1275391, “Design, synthesis, and preclinical evaluation of new 5,6- (or 6,7-) disubstituted-2-(fluorophenyl)quinolin-4-one derivatives as potent antitumor agents” (J Med Chem, 2010).
# How the values were obtained:
# CCRF-CEM = experiment: Growth inhibition of human CCRF-CEM cells; format: functional
# HL-60(TB) = experiment: Growth inhibition of human HL-60(TB) cells; format: functional
# MOLT-4 = experiment: Growth inhibition of human MOLT4 cells; format: functional
# [1] = Growth inhibition of human […] cells; format: functional
# SR = experiment: Growth inhibition of human SR cells; format: functional
# A549 = experiment: Growth inhibition of human A549 cells; format: functional
# EKVX = experiment: Growth inhibition of human EKVX cells; format: functional
# HOP-62 = experiment: Growth inhibition of human HOP62 cells; format: functional
# NCI-H322M = experiment: Growth inhibition of human NCI-H322M cells; format: functional
# COLO 205 = experiment: Growth inhibition of human COLO205 cells; format: functional
# HCC 2998 = experiment: Growth inhibition of human HCC2998 cells; format: functional
# HCT-116 [2] = experiment: Growth inhibition of human HCT116 cells; format: functional
# HCT-15 = experiment: Growth inhibition of human HCT15 cells; format: functional
# HT-29 = experiment: Growth inhibition of human HT-29 cells; format: functional
# SF-268 = experiment: Growth inhibition of human SF268 cells; format: functional
# SF-539 = experiment: Growth inhibition of human SF539 cells; format: functional
# SNB-75 = experiment: Growth inhibition of human SNB75 cells; format: functional
# Malme-3M = experiment: Growth inhibition of human MALME-3M cells; format: functional
# MDA-MB-435 = experiment: Growth inhibition of human MDA-MB-435 cells; format: functional
# SK-MEL-2 = experiment: Growth inhibition of human SK-MEL-2 cells; format: functional
# UACC-257 = experiment: Growth inhibition of human UACC257 cells; format: functional
# UACC-62 = experiment: Growth inhibition of human UACC62 cells; format: functional
# IGROV-1 = experiment: Growth inhibition of human IGROV1 cells; format: functional
# OVCAR-4 = experiment: Growth inhibition of human OVCAR4 cells; format: functional
# NCI/ADR-RES = experiment: Growth inhibition of human NCI/ADR-RES cells; format: functional
# A498 = experiment: Growth inhibition of human A498 cells; format: functional
# CAKI-1 = experiment: Growth inhibition of human Caki1 cells; format: functional
# RXF 393 = experiment: Growth inhibition of human RXF393 cells; format: functional
# SN12C = experiment: Growth inhibition of human SN12C cells; format: functional
# TK-10 = experiment: Growth inhibition of human TK10 cells; format: functional
# UO-31 = experiment: Growth inhibition of human UO31 cells; format: functional
# PC-3 = experiment: Growth inhibition of human PC3 cells; format: functional
# MCF7 = experiment: Growth inhibition of human MCF7 cells; format: functional
# T47D = experiment: Growth inhibition of human T47D cells; format: functional
# HL-60 = experiment: Cytotoxicity against human HL60 cells after 48 hrs by MTT assay; format: functional, cell-based; conditions: HL-60, 48 h
# In short: (§1)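 Cells exposed to a range of compound concentrations for 48 h, washed once with PBS, then incubated with MTT for 2 h. Formazan dissolved in DMSO and absorbance read at 570 nm. IC50 taken as the concentration giving 50% inhibition of proliferation.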
# HCT-116 [3] = experiment: Cytotoxicity against human HCT116 cells after 48 hrs by MTT assay; format: functional, cell-based; conditions: HCT-116, 48 h; in short: as §1
# [4] = Cytotoxicity against human Hep3B cells after 48 hrs by MTT assay; format: functional, cell-based, Hep 3B2; in short: as §1
# [5] = biological target: Insulin-like growth factor 1 receptor (Homo sapiens) (UniProt P08069); experiment: Inhibition of tyrosine phosphorylation of IGF1R in human Hep3B cells assessed as decrease of phosphorylated IGF1R level after 12 hrs by Western blotting; format: cell-based; conditions: Hep 3B2
# In short: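 Hep3B cells were exposed to a range of concentrations for 12 h at 37 C, with DMSO as vehicle control. They were lysed in Tris-HCl pH 7.9 buffer containing Triton X-100, SDS, NaF, orthovanadate and protease inhibitors, then centrifuged. Lysates were immunoblotted with anti-pY1135/1136-IGF-1R, and IGF-1R β-subunit served as loading control.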
# CYP1A2 = CYP1A2 (Homo sapiens, UniProt P05177); experiment: Inhibition of human CYP1A2 at 10 uM; format: ADME
# [6] = biological target: Phosphodiesterase 4 (Homo sapiens) (UniProt P27815+Q08499+Q07343+Q08493); experiment: Inhibition of human PDE4 at 10 uM; format: protein assay
# UGT1A1 = UGT1A1 (Homo sapiens, UniProt P22309); experiment: Inhibition of human UGT1A1 at 10 uM
# [7] = read-out: pLC50 (the source's name) (converted)
# UGT1A1, sequence (P22309 whole entry): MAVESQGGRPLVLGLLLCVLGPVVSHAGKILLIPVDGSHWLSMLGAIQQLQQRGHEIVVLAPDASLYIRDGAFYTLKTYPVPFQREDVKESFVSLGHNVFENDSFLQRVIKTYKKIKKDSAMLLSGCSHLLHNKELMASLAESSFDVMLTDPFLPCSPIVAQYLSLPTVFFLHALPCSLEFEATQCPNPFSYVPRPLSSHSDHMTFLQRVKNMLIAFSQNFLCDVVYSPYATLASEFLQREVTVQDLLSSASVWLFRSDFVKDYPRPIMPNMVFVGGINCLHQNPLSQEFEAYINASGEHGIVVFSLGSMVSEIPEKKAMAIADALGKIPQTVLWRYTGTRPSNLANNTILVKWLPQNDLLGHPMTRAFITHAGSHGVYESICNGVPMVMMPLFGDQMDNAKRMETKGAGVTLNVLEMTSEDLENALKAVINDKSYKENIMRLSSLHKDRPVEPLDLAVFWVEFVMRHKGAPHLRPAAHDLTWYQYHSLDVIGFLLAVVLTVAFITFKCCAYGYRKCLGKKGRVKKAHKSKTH
# CYP1A2, sequence (P05177 whole entry): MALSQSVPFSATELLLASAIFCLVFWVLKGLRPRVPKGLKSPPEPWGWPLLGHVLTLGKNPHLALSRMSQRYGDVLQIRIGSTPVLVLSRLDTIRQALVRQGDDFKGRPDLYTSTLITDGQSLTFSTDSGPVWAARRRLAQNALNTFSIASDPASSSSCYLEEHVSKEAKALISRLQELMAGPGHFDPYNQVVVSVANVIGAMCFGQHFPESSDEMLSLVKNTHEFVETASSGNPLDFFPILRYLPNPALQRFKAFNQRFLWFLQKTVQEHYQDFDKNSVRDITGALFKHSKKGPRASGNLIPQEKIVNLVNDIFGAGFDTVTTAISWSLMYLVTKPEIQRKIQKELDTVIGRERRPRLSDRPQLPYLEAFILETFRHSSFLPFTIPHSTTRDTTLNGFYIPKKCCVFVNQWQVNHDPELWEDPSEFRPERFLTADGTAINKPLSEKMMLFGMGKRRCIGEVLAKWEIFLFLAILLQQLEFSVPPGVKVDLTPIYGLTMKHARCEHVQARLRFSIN
# Insulin-like growth factor 1 receptor (Homo sapiens), sequence (P08069 31-736 limits assumed): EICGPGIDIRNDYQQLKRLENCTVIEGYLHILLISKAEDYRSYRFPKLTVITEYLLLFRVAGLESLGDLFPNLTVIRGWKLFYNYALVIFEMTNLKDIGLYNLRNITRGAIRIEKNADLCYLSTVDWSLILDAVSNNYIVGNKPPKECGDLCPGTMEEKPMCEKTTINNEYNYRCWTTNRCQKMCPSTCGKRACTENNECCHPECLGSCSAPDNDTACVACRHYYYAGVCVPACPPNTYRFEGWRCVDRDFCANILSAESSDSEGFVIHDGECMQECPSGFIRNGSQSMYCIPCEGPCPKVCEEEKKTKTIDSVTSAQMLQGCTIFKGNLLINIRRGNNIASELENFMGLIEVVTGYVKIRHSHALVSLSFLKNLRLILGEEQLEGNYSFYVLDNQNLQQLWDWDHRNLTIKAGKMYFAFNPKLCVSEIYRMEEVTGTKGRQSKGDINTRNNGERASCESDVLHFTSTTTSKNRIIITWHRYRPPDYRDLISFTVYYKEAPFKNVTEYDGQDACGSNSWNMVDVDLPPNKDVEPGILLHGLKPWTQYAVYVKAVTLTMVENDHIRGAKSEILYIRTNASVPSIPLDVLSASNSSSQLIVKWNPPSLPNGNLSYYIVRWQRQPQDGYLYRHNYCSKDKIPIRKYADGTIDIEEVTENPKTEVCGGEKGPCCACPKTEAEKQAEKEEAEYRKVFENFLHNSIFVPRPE
# Insulin-like growth factor 1 receptor (Homo sapiens), sequence (P08069 741-1367 limits assumed): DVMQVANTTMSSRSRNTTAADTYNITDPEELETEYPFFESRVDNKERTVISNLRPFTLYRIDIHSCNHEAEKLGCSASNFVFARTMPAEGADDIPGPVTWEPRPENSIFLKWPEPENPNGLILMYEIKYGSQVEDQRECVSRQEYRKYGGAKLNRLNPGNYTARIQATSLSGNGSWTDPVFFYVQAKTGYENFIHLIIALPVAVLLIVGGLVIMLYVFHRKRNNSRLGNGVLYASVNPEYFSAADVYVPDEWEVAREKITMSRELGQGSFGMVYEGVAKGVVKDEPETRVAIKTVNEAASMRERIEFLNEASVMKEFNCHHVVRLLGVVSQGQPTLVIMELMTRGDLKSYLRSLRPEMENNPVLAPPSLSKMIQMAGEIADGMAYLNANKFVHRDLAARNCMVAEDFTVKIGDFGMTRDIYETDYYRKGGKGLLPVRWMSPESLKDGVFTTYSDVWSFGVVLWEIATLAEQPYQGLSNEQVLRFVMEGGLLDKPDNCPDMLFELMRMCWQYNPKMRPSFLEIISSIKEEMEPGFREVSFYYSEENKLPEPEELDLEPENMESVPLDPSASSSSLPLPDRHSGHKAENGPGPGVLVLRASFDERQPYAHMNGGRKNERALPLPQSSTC
smiles,measurement,setting,value
COc1ccc2[nH]c(-c3cccc(F)c3)cc(=O)c2c1O,GI50,CCRF-CEM,34.7 nM
same,CC50,CCRF-CEM; [7],> 100000 nM
same,TGI,CCRF-CEM; read-out: pTGI,> 100000 nM
same,GI50,HL-60(TB),22.4 nM
same,CC50,HL-60(TB); [7],> 100000 nM
same,TGI,HL-60(TB); read-out: pTGI (converted),63.1 nM
same,GI50,MOLT-4,47.9 nM
same,CC50,MOLT-4; [7],> 100000 nM
same,TGI,MOLT-4; read-out: pTGI (converted),19100 nM
same,GI50,[1],33.1 nM
same,CC50,[1]; [7],> 100000 nM
same,TGI,[1]; read-out: pTGI (converted),16200 nM
same,GI50,SR,12 nM
same,CC50,SR; [7],> 100000 nM
same,TGI,SR; read-out: pTGI (converted),67.6 nM
same,GI50,A549,41.7 nM
same,CC50,A549; [7],93300 nM
same,TGI,A549; read-out: pTGI (converted),14800 nM
same,GI50,EKVX,45.7 nM
same,CC50,EKVX; [7],> 100000 nM
same,TGI,EKVX; read-out: pTGI,> 100000 nM
same,GI50,HOP-62,50.1 nM
same,CC50,HOP-62; [7],42700 nM
same,TGI,HOP-62; read-out: pTGI (converted),14500 nM
same,GI50,NCI-H322M,851 nM
same,CC50,NCI-H322M; [7],> 100000 nM
same,TGI,NCI-H322M; read-out: pTGI,> 100000 nM
same,GI50,COLO 205,25.1 nM
same,CC50,COLO 205; [7],832 nM
same,TGI,COLO 205; read-out: pTGI (converted),66.1 nM
same,GI50,HCC 2998,32.4 nM
same,CC50,HCC 2998; [7],16200 nM
same,TGI,HCC 2998; read-out: pTGI (converted),66.1 nM
same,GI50,HCT-116 [2],33.1 nM
same,CC50,HCT-116 [2]; [7],29500 nM
same,TGI,HCT-116 [2]; read-out: pTGI (converted),1780 nM
same,GI50,HCT-15,35.5 nM
same,CC50,HCT-15; [7],> 100000 nM
same,TGI,HCT-15; read-out: pTGI (converted),14800 nM
same,GI50,HT-29,28.8 nM
same,CC50,HT-29; [7],15500 nM
same,TGI,HT-29; read-out: pTGI (converted),75.9 nM
same,GI50,SF-268,61.7 nM
same,CC50,SF-268; [7],89100 nM
same,TGI,SF-268; read-out: pTGI (converted),15500 nM
same,GI50,SF-539,26.3 nM
same,CC50,SF-539; [7],18600 nM
same,TGI,SF-539; read-out: pTGI (converted),97.7 nM
same,GI50,SNB-75,15.1 nM
same,CC50,SNB-75; [7],44700 nM
same,TGI,SNB-75; read-out: pTGI (converted),58.9 nM
same,CC50,Malme-3M; [7],> 100000 nM
same,TGI,Malme-3M; read-out: pTGI (converted),52500 nM
same,GI50,MDA-MB-435,< 10 nM
same,CC50,MDA-MB-435; [7],> 100000 nM
same,TGI,MDA-MB-435; read-out: pTGI (converted),45.7 nM
same,GI50,SK-MEL-2,72.4 nM
same,CC50,SK-MEL-2; [7],77600 nM
same,TGI,SK-MEL-2; read-out: pTGI (converted),15800 nM
same,GI50,UACC-257,33.9 nM
same,CC50,UACC-257; [7],> 100000 nM
same,TGI,UACC-257; read-out: pTGI,> 100000 nM
same,GI50,UACC-62,30.9 nM
same,CC50,UACC-62; [7],93300 nM
same,TGI,UACC-62; read-out: pTGI (converted),20000 nM
same,GI50,IGROV-1,26.9 nM
same,TGI,IGROV-1; read-out: pTGI (converted),93.3 nM
same,GI50,OVCAR-4,43.6 nM
same,CC50,OVCAR-4; [7],> 100000 nM
same,TGI,OVCAR-4; read-out: pTGI (converted),9120 nM
same,GI50,NCI/ADR-RES,20.9 nM
same,CC50,NCI/ADR-RES; [7],40700 nM
same,TGI,NCI/ADR-RES; read-out: pTGI (converted),53.7 nM
same,GI50,A498,24.6 nM
same,CC50,A498; [7],41700 nM
same,TGI,A498; read-out: pTGI (converted),209 nM
same,GI50,CAKI-1,46.8 nM
same,CC50,CAKI-1; [7],> 100000 nM
same,TGI,CAKI-1; read-out: pTGI (converted),22900 nM
same,GI50,RXF 393,17.4 nM
same,CC50,RXF 393; [7],56200 nM
same,TGI,RXF 393; read-out: pTGI (converted),45.7 nM
same,GI50,SN12C,61.7 nM
same,CC50,SN12C; [7],> 100000 nM
same,TGI,SN12C; read-out: pTGI (converted),38000 nM
same,GI50,TK-10,1780 nM
same,CC50,TK-10; [7],> 100000 nM
same,TGI,TK-10; read-out: pTGI (converted),67600 nM
same,GI50,UO-31,51.3 nM
same,CC50,UO-31; [7],39800 nM
same,TGI,UO-31; read-out: pTGI (converted),10200 nM
same,GI50,PC-3,32.4 nM
same,CC50,PC-3; [7],70800 nM
same,TGI,PC-3; read-out: pTGI (converted),15500 nM
same,GI50,MCF7,30.2 nM
same,CC50,MCF7; [7],> 100000 nM
same,TGI,MCF7; read-out: pTGI,> 100000 nM
same,GI50,T47D,28.2 nM
same,CC50,T47D; [7],87100 nM
same,IC50,HL-60,30 nM
same,IC50,HCT-116 [3],70 nM
same,IC50,[4],70 nM
same,inhibition,[5],Dose-dependent effect
same,inhibition at 10 µM,CYP1A2,85%
same,inhibition,[6],55%
same,inhibition at 10 µM,UGT1A1,86%
